Experimental data reported in ChEMBL document CHEMBL5724801, “EUbOPEN Chemogenomics Library - Multiplex” (2024).
Values joined by “and” are separate entries in the source; they are usually repeats but may differ in a detail not shown here. Identical values can stand only once.

Columns and labels:
Format in all cases: toxicity, cell-based
[1] = tested on: Fibroblast; experiment: Multiplex assay against human fibroblast
Outline: (§1)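 Live cells carried four stains from seeding: Hoechst33342, BioTracker Green Microtubule Cytoskeleton Dye, MitoTracker Red and Annexin V Alexa Fluor 680. They were imaged on a CQ1 microscope at 37°C and 5% CO2 after compound addition. Using CellPathfinder machine-learning gating, cells were split into Hoechst high-intensity objects or normal cells, normal cells into healthy, pyknosed or fragmented nuclei, and pyknosed cells into mitotic or apoptotic; tubulin, mitochondrial-mass and membrane-permeability phenotypes are per cents of healthy-nucleus cells.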

[2] = tested on: HEK-293T; experiment: Multiplex assay against HEK293T; conditions: human; outline: as §1
[3] = tested on: U2OS; experiment: Multiplex assay against U2OS; conditions: human; outline: as §1
[4] = 12 h, 1 µM, compound concentration 1 uM
[5] = 12 h, 10 µM, compound concentration 10 uM
[6] = 24 h, 1 µM, compound concentration 1 uM
[7] = 24 h, 10 µM, compound concentration 10 uM
[8] = 48 h, 1 µM, compound concentration 1 uM
[9] = 48 h, 10 µM, compound concentration 10 uM

CN(C)Cc1cccc(NC(=C2C(=O)Nc3cc(C(=O)N(C)C)ccc32)c2ccccc2)c1
Population Fragmented Nuclei (%) [1, 4]: 12.28% and 5.26%
Population Healthy Nuclei (%) [1, 4]: 63.16% and 78.47%
Population Hoechst High Intensity Objects (%) [1, 4]: 0%
Population Membrane Permeable-Phenotype (%) [1, 4]: 4.17% and 9.15%
Population Mitochondria Different-Phenotype (%) [1, 4]: 12.5% and 7.93%
Population Mitotic Cells (%) [1, 4]: 91.07% and 67.65%
Population Normal (%) [1, 4]: 100%
Population Pyknosed Nuclei (%) [1, 4]: 24.56% and 16.27%
Population Tubulin-Different-Phenotype (%) [1, 4]: 20.14% and 25%
Total Cell Count [1, 4]: 228 and 209
Population Apoptotic (%) [1, 5]: 15.09% and 31.43%
Population Fragmented Nuclei (%) [1, 5]: 12.72% and 8.65%
Population Healthy Nuclei (%) [1, 5]: 64.04% and 80.13%
Population Hoechst High Intensity Objects (%) [1, 5]: 0%
Population Membrane Permeable-Phenotype (%) [1, 5]: 8.22% and 6.4%
Population Mitochondria Different-Phenotype (%) [1, 5]: 23.97% and 16.8%
Population Mitotic Cells (%) [1, 5]: 84.91% and 68.57%
Population Normal (%) [1, 5]: 100%
Population Pyknosed Nuclei (%) [1, 5]: 23.25% and 11.22%
Population Tubulin-Different-Phenotype (%) [1, 5]: 54.79% and 75.6%
Total Cell Count [1, 5]: 228 and 312
Population Fragmented Nuclei (%) [1, 6]: 10.42% and 4.72%
Population Healthy Nuclei (%) [1, 6]: 77.5% and 83.96%
Population Hoechst High Intensity Objects (%) [1, 6]: 0%
Population Membrane Permeable-Phenotype (%) [1, 6]: 1.08% and 2.81%
Population Mitochondria Different-Phenotype (%) [1, 6]: 4.84% and 10.11%
Population Mitotic Cells (%) [1, 6]: 93.1% and 75%
Population Normal (%) [1, 6]: 100%
Population Pyknosed Nuclei (%) [1, 6]: 12.08% and 11.32%
Population Tubulin-Different-Phenotype (%) [1, 6]: 11.29% and 23.03%
Total Cell Count [1, 6]: 240 and 212
Population Apoptotic (%) [1, 7]: 13.33% and 25%
Population Healthy Nuclei (%) [1, 7]: 66.94% and 85.67%
Population Hoechst High Intensity Objects (%) [1, 7]: 0%
Population Membrane Permeable-Phenotype (%) [1, 7]: 8.43% and 2.18%
Population Mitochondria Different-Phenotype (%) [1, 7]: 24.7% and 21.82%
Population Mitotic Cells (%) [1, 7]: 86.67% and 75%
Population Normal (%) [1, 7]: 100%
Population Pyknosed Nuclei (%) [1, 7]: 18.15% and 9.97%
Population Tubulin-Different-Phenotype (%) [1, 7]: 63.25% and 79.64%
Total Cell Count [1, 7]: 248 and 321
Population Apoptotic (%) [1, 8]: 26.67% and 31.25%
Population Fragmented Nuclei (%) [1, 8]: 11.31% and 7.86%
Population Healthy Nuclei (%) [1, 8]: 83.21% and 85.15%
Population Hoechst High Intensity Objects (%) [1, 8]: 0%
Population Membrane Permeable-Phenotype (%) [1, 8]: 0.88% and 7.18%
Population Mitotic Cells (%) [1, 8]: 73.33% and 68.75%
Population Normal (%) [1, 8]: 100%
Population Pyknosed Nuclei (%) [1, 8]: 5.47% and 6.99%
Population Tubulin-Different-Phenotype (%) [1, 8]: 7.46% and 16.92%
Total Cell Count [1, 8]: 274 and 229
Population Apoptotic (%) [1, 9]: 33.33% and 64.71%
Population Fragmented Nuclei (%) [1, 9]: 14.48% and 6.69%
Population Healthy Nuclei (%) [1, 9]: 77.44% and 87.9%
Population Hoechst High Intensity Objects (%) [1, 9]: 0%
Population Membrane Permeable-Phenotype (%) [1, 9]: 1.3% and 2.9%
Population Mitochondria Different-Phenotype (%) [1, 9]: 11.3% and 9.42%
Population Mitotic Cells (%) [1, 9]: 66.67% and 35.29%
Population Normal (%) [1, 9]: 100%
Population Pyknosed Nuclei (%) [1, 9]: 8.08% and 5.41%
Population Tubulin-Different-Phenotype (%) [1, 9]: 43.48% and 85.14%
Total Cell Count [1, 9]: 297 and 314
Population Apoptotic (%) [2, 4]: 14.71% and 13.93%
Population Hoechst High Intensity Objects (%) [2, 4]: 0%
Population Membrane Permeable-Phenotype (%) [2, 4]: 2.97% and 0%
Population Mitochondria Different-Phenotype (%) [2, 4]: 27.72% and 21.05%
Population Mitotic Cells (%) [2, 4]: 85.29% and 86.07%
Population Normal (%) [2, 4]: 100%
Population Pyknosed Nuclei (%) [2, 4]: 32.08% and 85.31%
Total Cell Count [2, 4]: 424 and 143
Population Apoptotic (%) [2, 5]: 28.57% and 37.07%
Population Fragmented Nuclei (%) [2, 5]: 3.59% and 6.21%
Population Hoechst High Intensity Objects (%) [2, 5]: 0.65% and 0%
Population Membrane Permeable-Phenotype (%) [2, 5]: 0.65% and 0%
Population Mitochondria Different-Phenotype (%) [2, 5]: 22.58% and 0%
Population Mitotic Cells (%) [2, 5]: 71.43% and 62.93%
Population Normal (%) [2, 5]: 99.35% and 100%
Population Pyknosed Nuclei (%) [2, 5]: 45.75% and 80%
Population Tubulin-Different-Phenotype (%) [2, 5]: 30.97% and 70%
Total Cell Count [2, 5]: 308 and 145
Population Apoptotic (%) [2, 6]: 14.29% and 19.69%
Population Healthy Nuclei (%) [2, 6]: 68.64% and 31.44%
Population Hoechst High Intensity Objects (%) [2, 6]: 0% and 1.52%
Population Membrane Permeable-Phenotype (%) [2, 6]: 1.78% and 1.64%
Population Mitochondria Different-Phenotype (%) [2, 6]: 11.17% and 11.48%
Population Mitotic Cells (%) [2, 6]: 85.71% and 80.31%
Population Normal (%) [2, 6]: 100% and 98.48%
Population Tubulin-Different-Phenotype (%) [2, 6]: 15.48% and 9.84%
Total Cell Count [2, 6]: 574 and 197
Population Apoptotic (%) [2, 7]: 47.22% and 65.45%
Population Fragmented Nuclei (%) [2, 7]: 1.9% and 4%
Population Hoechst High Intensity Objects (%) [2, 7]: 0%
Population Membrane Permeable-Phenotype (%) [2, 7]: 1.58% and 2.94%
Population Mitochondria Different-Phenotype (%) [2, 7]: 28.85% and 52.94%
Population Mitotic Cells (%) [2, 7]: 52.78% and 34.55%
Population Normal (%) [2, 7]: 100%
Population Pyknosed Nuclei (%) [2, 7]: 29.35% and 73.33%
Population Tubulin-Different-Phenotype (%) [2, 7]: 57.71% and 41.18%
Total Cell Count [2, 7]: 368 and 150
Population Fragmented Nuclei (%) [2, 8]: 9.11% and 4.39%
Population Healthy Nuclei (%) [2, 8]: 81.42% and 58.77%
Population Hoechst High Intensity Objects (%) [2, 8]: 0.09% and 1.3%
Population Membrane Permeable-Phenotype (%) [2, 8]: 9.75% and 2.24%
Population Mitochondria Different-Phenotype (%) [2, 8]: 13.07% and 33.58%
Population Mitotic Cells (%) [2, 8]: 98.1% and 79.76%
Population Normal (%) [2, 8]: 99.91% and 98.7%
Population Apoptotic (%) [2, 9]: 35.58% and 37.33%
Population Fragmented Nuclei (%) [2, 9]: 1.61% and 2.67%
Population Healthy Nuclei (%) [2, 9]: 79.82% and 47.33%
Population Hoechst High Intensity Objects (%) [2, 9]: 0%
Population Membrane Permeable-Phenotype (%) [2, 9]: 2.91% and 2.82%
Population Mitochondria Different-Phenotype (%) [2, 9]: 76.06% and 67.61%
Population Mitotic Cells (%) [2, 9]: 64.42% and 62.67%
Population Normal (%) [2, 9]: 100%
Population Pyknosed Nuclei (%) [2, 9]: 18.57% and 50%
Population Apoptotic (%) [3, 4]: 28.26% and 30.43%
Population Fragmented Nuclei (%) [3, 4]: 2.06% and 3.41%
Population Healthy Nuclei (%) [3, 4]: 87.39% and 83.52%
Population Hoechst High Intensity Objects (%) [3, 4]: 0%
Population Membrane Permeable-Phenotype (%) [3, 4]: 0.52% and 6.8%
Population Mitochondria Different-Phenotype (%) [3, 4]: 0% and 12.24%
Population Mitotic Cells (%) [3, 4]: 71.74% and 69.57%
Population Normal (%) [3, 4]: 100%
Population Pyknosed Nuclei (%) [3, 4]: 10.55% and 13.07%
Population Tubulin-Different-Phenotype (%) [3, 4]: 2.1% and 0.68%
Total Cell Count [3, 4]: 436 and 176
Population Apoptotic (%) [3, 5]: 55.32% and 60.53%
Population Fragmented Nuclei (%) [3, 5]: 3.8% and 4.6%
Population Healthy Nuclei (%) [3, 5]: 81.33% and 73.56%
Population Hoechst High Intensity Objects (%) [3, 5]: 0%
Population Membrane Permeable-Phenotype (%) [3, 5]: 17.12% and 38.28%
Population Mitotic Cells (%) [3, 5]: 44.68% and 39.47%
Population Normal (%) [3, 5]: 100%
Population Pyknosed Nuclei (%) [3, 5]: 14.87% and 21.84%
Population Tubulin-Different-Phenotype (%) [3, 5]: 58.37% and 42.19%
Total Cell Count [3, 5]: 316 and 174
Population Apoptotic (%) [3, 6]: 51.56% and 40%
Population Fragmented Nuclei (%) [3, 6]: 1.88% and 1.95%
Population Healthy Nuclei (%) [3, 6]: 87.2% and 85.85%
Population Hoechst High Intensity Objects (%) [3, 6]: 0.17% and 0%
Population Membrane Permeable-Phenotype (%) [3, 6]: 1.76% and 3.98%
Population Mitotic Cells (%) [3, 6]: 48.44% and 60%
Population Normal (%) [3, 6]: 99.83% and 100%
Population Pyknosed Nuclei (%) [3, 6]: 10.92% and 12.2%
Population Tubulin-Different-Phenotype (%) [3, 6]: 1.96% and 2.27%
Total Cell Count [3, 6]: 587 and 205
Population Apoptotic (%) [3, 7]: 70.87% and 69.84%
Population Fragmented Nuclei (%) [3, 7]: 5.07% and 6.21%
Population Healthy Nuclei (%) [3, 7]: 65.92% and 58.19%
Population Hoechst High Intensity Objects (%) [3, 7]: 0.28% and 0%
Population Membrane Permeable-Phenotype (%) [3, 7]: 18.8% and 30.1%
Population Mitotic Cells (%) [3, 7]: 29.13% and 30.16%
Population Normal (%) [3, 7]: 99.72% and 100%
Population Pyknosed Nuclei (%) [3, 7]: 29.01% and 35.59%
Population Tubulin-Different-Phenotype (%) [3, 7]: 47.86% and 58.25%
Total Cell Count [3, 7]: 356 and 177
Population Apoptotic (%) [3, 8]: 54.74% and 41.51%
Population Fragmented Nuclei (%) [3, 8]: 2.6% and 1.21%
Population Healthy Nuclei (%) [3, 8]: 87.9% and 82.73%
Population Hoechst High Intensity Objects (%) [3, 8]: 0%
Population Membrane Permeable-Phenotype (%) [3, 8]: 1.02% and 2.56%
Population Mitochondria Different-Phenotype (%) [3, 8]: 0% and 5.13%
Population Mitotic Cells (%) [3, 8]: 45.26% and 58.49%
Population Normal (%) [3, 8]: 100%
Population Pyknosed Nuclei (%) [3, 8]: 9.5% and 16.06%
Population Tubulin-Different-Phenotype (%) [3, 8]: 0.57% and 2.56%
Population Apoptotic (%) [3, 9]: 82.42% and 88.41%
Population Fragmented Nuclei (%) [3, 9]: 3.22% and 2.72%
Population Healthy Nuclei (%) [3, 9]: 72.39% and 59.78%
Population Hoechst High Intensity Objects (%) [3, 9]: 0%
Population Mitochondria Different-Phenotype (%) [3, 9]: 14.07% and 38.18%
Population Mitotic Cells (%) [3, 9]: 17.58% and 11.59%
Population Normal (%) [3, 9]: 100%
Population Pyknosed Nuclei (%) [3, 9]: 24.4% and 37.5%
Population Tubulin-Different-Phenotype (%) [3, 9]: 61.85% and 69.09%
Total Cell Count [3, 9]: 373 and 184
